# Source: publication PMC2934894 (Biochemical pharmacology, 2010)
# Like-named read-outs stand apart in the source and are kept apart here.
# Columns and labels:
# ERα + ERβ = assay: HEK293 ERE-luciferase reporter assay, ERα + ERβ; format: cell-based
# Method in brief: (§1)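 HEK293 cells were batch-transfected per well with 2.5 ng of each ER (ERα alone or ERα + ERβ) plus 50 ng tk-ERE-luc. After 48 h expression, cells were exposed to ligands for 24 h and lysed. Firefly luciferase luminescence was measured and normalized to β-galactosidase luminescence in the same well.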
# ERα/β heterodimer = ERα/β heterodimer (Homo sapiens, UniProt P03372+Q92731); assay: BRET assay, ERα/β heterodimerization in transfected HEK293 cells; format: cell-based; conditions: 1 hour
# Sequence of ERα/β heterodimer (Q92731 whole entry, one chain of several, the tested form may be a part): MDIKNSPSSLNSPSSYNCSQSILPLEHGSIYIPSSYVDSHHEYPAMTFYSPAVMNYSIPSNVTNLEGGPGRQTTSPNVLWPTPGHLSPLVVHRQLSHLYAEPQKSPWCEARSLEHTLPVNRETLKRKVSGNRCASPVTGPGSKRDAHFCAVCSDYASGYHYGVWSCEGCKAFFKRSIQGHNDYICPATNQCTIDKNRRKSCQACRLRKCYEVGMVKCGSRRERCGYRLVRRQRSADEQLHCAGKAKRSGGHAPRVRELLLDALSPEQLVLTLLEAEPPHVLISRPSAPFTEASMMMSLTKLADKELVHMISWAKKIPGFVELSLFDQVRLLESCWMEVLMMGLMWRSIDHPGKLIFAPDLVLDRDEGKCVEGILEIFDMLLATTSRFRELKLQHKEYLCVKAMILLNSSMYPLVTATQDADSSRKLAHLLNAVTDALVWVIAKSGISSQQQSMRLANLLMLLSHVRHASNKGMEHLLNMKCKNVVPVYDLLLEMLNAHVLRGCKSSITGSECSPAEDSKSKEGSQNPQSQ
# Method in brief: (§2)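 HEK293 cells batch-transfected in phenol red free DMEM + 5% SFS with fusion pairs: ERα-RLuc + ERα-YFP (α/α), RLuc-ERβ + YFP-ERβ (β/β) or ERα-RLuc + YFP-ERβ (α/β). RLuc-only cells were included for the correction factor. After 24 h, cells were trypsinized and replated at 10,000/well in PBS. Compound was applied for 1 h, then coelenterazine h was added. Emission was read at 470/530 nm; BRET ratio; triplicates; E2 positive, DMSO negative control.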
# ERα/α homodimer = target: T1, ERα/α homodimer (Homo sapiens, UniProt P03372); assay: BRET assay, ERα/α homodimerization in transfected HEK293 cells; format: cell-based; conditions: 100 μM purified compound
# T1 sequence (P03372 1-595) 1: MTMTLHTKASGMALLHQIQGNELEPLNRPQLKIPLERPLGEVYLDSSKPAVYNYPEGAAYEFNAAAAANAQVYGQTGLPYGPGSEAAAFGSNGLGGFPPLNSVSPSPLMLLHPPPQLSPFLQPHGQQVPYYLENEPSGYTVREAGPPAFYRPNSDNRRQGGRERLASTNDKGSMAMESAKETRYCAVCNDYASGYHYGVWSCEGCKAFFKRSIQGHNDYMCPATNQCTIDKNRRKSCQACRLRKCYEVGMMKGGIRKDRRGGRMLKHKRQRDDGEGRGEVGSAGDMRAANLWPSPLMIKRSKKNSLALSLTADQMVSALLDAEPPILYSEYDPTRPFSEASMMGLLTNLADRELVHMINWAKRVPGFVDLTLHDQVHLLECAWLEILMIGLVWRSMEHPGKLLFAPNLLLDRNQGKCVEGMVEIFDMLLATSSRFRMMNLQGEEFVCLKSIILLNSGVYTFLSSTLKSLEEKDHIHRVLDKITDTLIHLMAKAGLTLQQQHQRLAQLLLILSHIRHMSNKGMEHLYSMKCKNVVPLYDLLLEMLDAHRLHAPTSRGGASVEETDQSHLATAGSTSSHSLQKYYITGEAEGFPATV
# T1 sequence (P03372 1-595) 2: T1 sequence (P03372 1-595) 1
# Method in brief: as §2
# ERβ/β homodimer = ERβ/β homodimer (Homo sapiens, UniProt Q92731); assay: BRET assay, ERβ/β homodimerization in transfected HEK293 cells; format: cell-based; conditions: 100 μM purified compound
# Sequence of ERβ/β homodimer (Q92731 whole entry): as the sequence (Q92731 whole entry, one chain of several, the tested form may be a part) above
# Sequence of ERβ/β homodimer (Q92731 whole entry): as the sequence (Q92731 whole entry, one chain of several, the tested form may be a part) above
# Method in brief: as §2
# ERα [1] = target: T2, ERα (Homo sapiens, UniProt P03372); assay: HEK293 ERE-luciferase reporter assay, ERα alone; format: cell-based; conditions: HEK293, 24 hours with ligand, 10 μM and 100 μM
# Method in brief: as §1
# ERβ [2] = target: T3, ERβ (Homo sapiens, UniProt Q92731); assay: HEK293 ERE-luciferase reporter assay, ERβ alone; format: cell-based; conditions: HEK293, 24 hours with ligand, 10 μM and 100 μM
# T3 sequence (Q92731 whole entry): as the sequence (Q92731 whole entry, one chain of several, the tested form may be a part) above
# HC11 cells [3] = assay: MTT assay for cellular metabolic activity, HC11; format: cell-based, mouse; conditions: inhibition retained in the presence of ICI 182,780
# PC3 cells [4] = assay: MTT assay for cellular metabolic activity, PC3; format: cell-based, human; conditions: inhibition retained in the presence of ICI 182,780
# ERα [5] = target: T2, ERα; assay: Fluorescence Polarization Competition Binding Assay, ERα; conditions: read-out: Ki for binding to ERα; correlated from IC50, FP competition
# Method in brief: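 Competitive fluorescence polarization used purified ERα from a commercial kit. Compound was tenfold serially diluted in screening buffer (down to 10 pM final), DMSO below 1%. It was mixed with ERα (15 nM final) and Fluormone tracer (1 nM final). Incubation was 2 h in the dark at room temperature, then polarization was read in glass tubes.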
# ERβ [6] = target: T3, ERβ; assay: Fluorescence Polarization Competition Binding Assay, ERβ
# HC11 cells [7] = conditions: HC11, 10 μM synthetic compound, vs DMSO, p= 0.06
# PC3 cells [8] = conditions: vs DMSO
Compound,"effect on actinopolymorphol A-dependent reporter activity (ERα + ERβ; in the presence of ERα + ERβ, HEK293 ERE-luciferase)",induction for ERα/β heterodimers (BRET ratio) (ERα/β heterodimer; 10 μM purified compound),increase in ERα/β heterodimerization (BRET ratio) (ERα/β heterodimer; 100 μM purified compound),induction of ERα/α homodimer (BRET ratio) (ERα/α homodimer),induction of ERβ/β homodimer (BRET ratio) (ERβ/β homodimer),transcriptional activity of ERα alone (ERE-luciferase) (ERα [1]),transcriptional activity of ERβ alone (ERE-luciferase) (ERβ [2]),"transcriptional activity of ERα + ERβ (ERE-luciferase) (ERα + ERβ; HEK293, 24 hours with ligand, 10 μM and 100 μM)",cell proliferation (MTT metabolic activity) (HC11 cells [3]),cell proliferation (MTT metabolic activity) (PC3 cells [4]),Ki (ERα [5]),"binding affinity for ERβ over ERα (ERβ [6]; FP competition binding, ERβ vs ERα)","Ki (ERβ [6]; read-out: Ki for binding to ERβ, correlated from IC50, FP competition)",cell number (HC11 cells [7]),"cell number (PC3 cells [8]; PC3, 10 μM synthetic compound, p= 0.03)","cell number (PC3 cells [8]; PC3, 100 μM synthetic compound, p=0.002)"
"C[C@]12CC[C@@H]3c4ccc(O)cc4C[C@@H](CCCCCCCCC[S+]([O-])CCCC(F)(F)C(F)(F)F)[C@H]3[C@@H]1CC[C@@H]2O (stereo partly shown) [ICI 182,780, reference compound]",completely abrogated,–,–,–,–,–,–,–,–,–,–,–,–,–,–,–
actinopolymorphol A,–,3 fold,5 fold,less than 1.5 fold,less than 1.5 fold,not able to activate,found to activate,found to activate,inhibited,inhibited,6.2 µM,~2 fold,4.3 µM,statistically non-significant decrease,statistically significant decreases,statistically significant decreases
